# EBNA-1 inh – EBNA-1 DNA-binding inhibitors, primary screen, biochemical, fluorescence polarization; AID 1950, 2009; 0.34% of 300,000 active; inhibition, % at 14.8 µM; in the data active = inhibition above about 28%
# GRIN3A LBD mod – binders of NR3A ligand-binding domain, primary screen, biophysical, differential scanning fluorimetry, uHTS; Glutamate receptor ionotropic, NMDA 3A (GRIN3A) ligand-binding domain; NR3A LBD differential scanning fluorimetry, Tm shift; 0% = protein alone, 100% = glycine-bound protein; Tm shift relative to glycine control, % at 25 µM; 2.5% of 340,000 active; AID 1259313, 2017;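 active = melting temperature shift of at least 10% of the positive control shift, at one fixed dose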
# FGF22 binding – binders of human FGF22 protein, primary screen, FGF22 synaptogenesis inhibitor project, biophysical, thermal shift, single point | Fibroblast growth factor 22 (Homo sapiens), Q9HCT0 | recombinant FGF22 thermal shift, SYPRO orange fluorescence; percent of sucrose octasulfate shift, DMSO zero | activity (Tm shift, normalised), % at 9.99 µM | 1.5% of 340,000 active | AID 651658, 2012;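 active = mean Tm shift, scaled 0 neutral to 100 positive control, at about 1.3% or above, every replicate too, limit read from the data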
# Target sequence (Q9HCT0 whole entry, looked up): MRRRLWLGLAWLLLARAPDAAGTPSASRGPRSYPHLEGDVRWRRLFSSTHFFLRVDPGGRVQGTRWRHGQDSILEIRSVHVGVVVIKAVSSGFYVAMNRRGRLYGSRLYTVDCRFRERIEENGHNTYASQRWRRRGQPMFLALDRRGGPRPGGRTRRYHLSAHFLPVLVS
# NS3 helicase inh – inhibitors of HCV NS3 helicase, primary screen, biochemical, Cy5 molecular beacon fluorescence | Hepatitis C virus NS3 helicase | NS3 helicase DNA unwinding | inhibition, % at 10.9 µM | 0.56% of 290,000 active;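 active = inhibition above the mean of all tested compounds plus 3 SD, set per campaign, cut at about 35% in these data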;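 note: 0% = DMSO wells and 100% = thioflavine S control wells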
#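 Material: hepatitis C virus NS3 helicase domain fragment enzyme; measured by: Cy5 fluorescence, 0 and 60 min reads; control set: DMSO and thioflavine S; incubation: 60 min unwinding reaction at 25 °C after ATP addition; read-out basis: % inhibition from 60/0 min fluorescence ratio, DMSO 0%, thioflavine S 100%; repeats: singlicate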
# ZTA counter – blocks Epstein-Barr virus ZTA, an EBNA-1 counter-screen; P03206; ZTA-DNA binding, fluorescence polarization; inhibition, % at 11 µM; 0.15% of 320,000 active; AID 2234; in the data active = inhibition above about 33%
# Target sequence (P03206 whole entry, looked up): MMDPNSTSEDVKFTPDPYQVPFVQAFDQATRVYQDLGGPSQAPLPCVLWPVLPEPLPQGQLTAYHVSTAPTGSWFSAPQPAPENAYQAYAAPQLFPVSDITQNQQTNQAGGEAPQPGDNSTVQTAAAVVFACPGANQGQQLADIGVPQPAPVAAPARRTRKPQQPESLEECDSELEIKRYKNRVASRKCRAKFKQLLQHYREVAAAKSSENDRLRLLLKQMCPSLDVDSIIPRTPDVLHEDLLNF
# FID counter – compounds displacing fluorescent DNA intercalator, primary screen, artefact control for HCV NS3 helicase inhibitor project, biochemical, FID fluorescence; DNA fluorescent intercalator displacement; inhibition, % at 7.9 µM; 0.17% of 290,000 active; in the data active = inhibition above about 37%;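 note: 0% = vehicle and 100% = reference compound; higher means more ethidium bromide displaced from hairpin DNA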
# * hit, by the source's call; nt = no result given. This is a sample that favours compounds with a hit; in the whole collection about 3.6% have one here.
SMILES,EBNA-1 inh,GRIN3A LBD mod,FGF22 binding,NS3 helicase inh,ZTA counter,FID counter
CCCNC(=O)Nc1ccc2c(c1)OC[C@H](C)N(S(C)(=O)=O)C[C@@H](C)[C@H](OC)CN(C)C2=O,nt,nt,0.7,nt,nt,nt
CCOC(=O)c1c(C)n(-c2ccc(C)cc2)c2c(CC(C)=O)c(Br)c(OC)c(O)c12,9.2,-5.7,nt,-0.8,16.8,2.4
Cc1c(NC(=O)c2ccc3c(c2)OCO3)cccc1-c1nc2ccccc2s1,-5.6,-8.5,nt,1.3,-11.3,-5.8
CCN1C(=O)C(CC(=O)Nc2ccc(F)cc2)N(Cc2cccs2)C1=S (stereo not given),-10.9,12.6*,0.9,8.5,2.2,-0.7
C/C=C/c1ccc([C@H]2[C@@H](CO)N(Cc3cncnc3)C23CN(C(=O)CC2CC2)C3)cc1,nt,nt,-0.4,nt,nt,nt
Cn1c(NC(=O)c2ccc(Cl)cc2)cc(=O)n(C)c1=O,-5.3,-19.2,43.6*,6.9,11.1,-2.0
C=CCOc1ccccc1CNCCCN1CCOCC1,-1.8,6.5,nt,-3.6,3.0,19.1
CCCC(=O)NC(NC(=S)Nc1ccc(S(N)(=O)=O)cc1)C(Cl)(Cl)Cl (stereo not given),-8.5,-22.1,nt,3.2,-3.9,0.8
CCOC(=O)c1cnc2ccc(C)cc2c1Sc1ccc(F)cc1,0.2,18.7*,nt,-5.3,-7.9,-12.2
O=S(=O)(Nc1nc2ccccc2nc1Nc1ccc(N2CCOCC2)cc1)c1cc(Cl)ccc1Cl,0.9,19.9*,-0.3,21.8,-16.4,-2.9
C[C@H]1CCCCO[C@@H](CN(C)S(=O)(=O)c2ccc(Cl)cc2)[C@@H](C)CN([C@@H](C)CO)C(=O)c2cc(NS(=O)(=O)c3ccc(F)cc3)ccc2O1,nt,nt,-0.5,nt,nt,nt
Cc1cccc(NC(=O)c2cc(-c3cc(C)cc(C)c3O)n[nH]2)c1,12.2,35.7*,0.0,-0.8,-2.4,-4.6
CC12COC3(C(=O)Nc4ccc(Cl)cc4)CC1CCC32C (stereo not given),11.7,-2.4,nt,2.4,12.6,-8.3
N/C(=N\OC(=O)c1ccc([N+](=O)[O-])cc1)c1cccnc1,10.8,-3.4,0.0,-4.6,17.7,0.9
Cc1onc(-c2ccccc2)c1C(=O)OCC(=O)Nc1cccc(Cl)c1,nt,13.2*,0.1,nt,-7.0,nt
CCOc1cc(CNc2ccc(N3CCCC3)cc2)cc(Cl)c1OC,97.5*,-3.0,-0.1,16.8,158.5*,-2.9
CN(CC(=O)Nc1cccc(F)c1)C(=O)c1ccc(NC2CC2)c([N+](=O)[O-])c1,0.1,1.7,-0.5,nt,-4.6,nt
COc1cc(C(=O)NCc2ccccc2)ccc1OC(F)F,-0.9,5.0,-0.4,8.2,-40.1,-8.5
CCOC(=O)NN1C(=O)c2ccccc2NC1c1ccc(OC)c(OC)c1 (stereo not given),-3.9,0.5,43.3*,1.7,-14.6,-6.1
N#C/C(=C/c1ccc(-c2ccc(S(N)(=O)=O)cc2)o1)C(=O)Nc1ccccc1,5.3,22.9*,nt,-28.0,16.4,-3.1
Cc1cccc(N(Cc2ccccc2)C(=O)c2ccc(CS(C)(=O)=O)cc2)c1,-1.3,14.1*,0.0,-1.7,-11.3,-45.1
Cc1cc(C)cc(N2CC(O)=C(c3nc4ccccc4c(=O)[nH]3)C2=N)c1,0.2,-1.1,0.1,6.2,2.2,-3.2
O=C(N/N=C/c1ccncc1)C1CC1(c1ccccc1)c1ccccc1 (stereo not given),10.0,-0.4,-0.5,2.3,15.8,-24.8
CC(O)CNCc1ccc(Cl)cc1Cl (stereo not given),7.8,-1.4,44.5*,-0.4,-3.2,0.0
N#CC1=C(N)Oc2ccc3ccc(O)cc3c2C1c1cccnc1 (stereo not given),2.1,-2.6,0.4,-6.8,-12.6,-4.0
SMILES,EBNA-1 inh,GRIN3A LBD mod,FGF22 binding,NS3 helicase inh,ZTA counter,FID counter
Cc1ccc(S(=O)(=O)N[C@@H]2CC[C@@H](CC(=O)N3CCc4ccccc4C3)O[C@@H]2CO)cc1,nt,nt,-0.1,nt,nt,nt
CC(=O)Nc1ccc(S(=O)(=O)NCC2CCC(C(=O)NCCCN(C)Cc3ccccc3)CC2)cc1 (stereo not given),-2.1,14.8*,0.2,8.8,-22.9,18.5
COC(=O)/C(=C/c1ccco1)NC(=O)c1ccccc1,1.9,-3.1,0.1,-3.5,-15.2,0.5
COC(=O)CNC(c1ccccc1)c1cc(Br)ccc1NC(C)=O (stereo not given),4.3,-2.1,43.1*,18.1,-7.5,11.6
CC(C)CSc1nc2ccccc2n1CC(=O)O,-0.1,1.2,43.4*,-3.0,-1.8,-4.3
Cc1cccc(NC(=S)NNC(=O)c2cccc([N+](=O)[O-])c2)c1,1.8,-1.0,-0.2,-3.0,14.9,-5.4
O=C(/C=C/c1ccccc1)NC(NC(=S)Nc1cccc(Cl)c1)C(Cl)(Cl)Cl (stereo not given),-6.2,28.9*,nt,7.2,-23.3,6.5
COc1cc(/C=C2\SC(=S)N(CC(=O)Nc3ccc(O)cc3)C2=O)cc(OC)c1OC,nt,13.5*,0.1,-19.9,nt,-11.0
CCCN(C)C[C@@H]1Oc2ncc(C#Cc3ccccc3OC)cc2C(=O)N([C@H](C)CO)C[C@@H]1C,nt,nt,-0.1,nt,nt,nt
Cc1ccc(C(=O)NCCNc2ccc(Cl)cc2[N+](=O)[O-])o1,-3.4,-1.7,nt,-1.9,1.4,-0.5
COc1ccc(-n2sc3ccc(F)cc3c2=O)cc1,nt,27.8*,0.1,nt,8.8,nt
CC1CCCN(C(=O)COc2ccc(NC(=O)c3cccs3)cc2)C1 (stereo not given),-10.6,0.6,43.5*,-2.7,-13.0,-18.6
O=C(c1ccc(COc2ccc3ccccc3c2)o1)N1N=C(C(F)F)CC1(O)C(F)F (stereo not given),-3.0,20.1*,0.3,-9.2,-2.4,-2.6
C=CCC(CC(O)COCCC)C(=O)NNC(=S)Nc1ccccc1 (stereo not given),-4.3,10.3*,0.0,0.9,4.5,-5.7
CO[C@H]1CN(C)C(=O)c2cc(NS(C)(=O)=O)ccc2OC[C@@H](C)N(CC2CCCCC2)C[C@@H]1C,nt,nt,-0.2,nt,nt,nt
CN(C)C(=O)c1cccc(-c2cccc(-c3nc(C(=O)NCc4ccccc4)cc4c3[C@H](CCO)N([S@@](=O)C(C)(C)C)C4)c2)c1,nt,nt,0.3,nt,nt,nt
Cc1ccc(S(=O)(=O)N[C@@H]2C=C[C@H](CC(=O)NCc3ccc(Cl)c(Cl)c3)O[C@H]2CO)cc1,nt,nt,0.4,nt,nt,nt
COCC(=O)N(C)C[C@@H]1Oc2ncc(C#Cc3ccccc3)cc2C(=O)N([C@@H](C)CO)C[C@@H]1C,nt,nt,0.0,nt,nt,nt
O=C(COC(=O)Cn1nc(-c2ccccc2)oc1=O)Nc1ccc(F)cc1,nt,1.4,0.2,nt,17.1,nt
COC(=O)c1ccc(NC(=O)C(=O)N2CCN(C(=S)Nc3ccc(OC)cc3)CC2)cc1,8.2,4.7,nt,-0.3,-12.6,-5.0
Nn1c(SCC(=O)Nc2nccs2)nnc1C1CC1,7.2,1.5,2.3*,9.1,-12.4,-9.5

# High-throughput results (PubChem)
